# Pyk2 oligo antag – antagonists of human Pyk2 oligomerization. Q14289. Q293 cells, Pyk2 FERM NanoBiT luminescence; stronger effect = lower value. z-score (the deposit names both 25 µM and 10 µM). actives 0.83% (n = 99,000). AID 1347419;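 active = Z-score of -3 or lower, scaled per plate to the spread of control and sample wells; inactive = z-score above -3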;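 note: negative z-score means lost luminescence so less FERM oligomerization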
# Jurkat viability – reduces viability or proliferation of Jurkat cells | inhibition, % at 4 µM | actives 1.2% (n = 56,000) | Jurkat E6.1 viability, ATP luminescence, 48 h;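 active = inhibition above the mean inhibition of all tested compounds plus 3 SD, cut at about 28% in these data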
# HUVEC inhibit – inhibitors of human endothelial cell proliferation. HUVEC proliferation, CellTiter-Glo luminescence, 72 h; stronger effect = lower value. viability, % at 10 µM (by protocol). actives 1.1% (n = 86,000);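 active = viability at or below 30%; inactive = viability above 30%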;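 note: 100% = median luminescence of DMSO-only cell control wells on each plate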
# Fibroblast inh – blocks proliferation of human lung fibroblasts; LL 47 human lung fibroblast viability, ATP luminescence; stronger effect = lower value; actives 1.1% (n = 85,000); viability, % at 10 µM;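 active = viability at or below 50% in the single dose screen; inactive = viability above 50%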;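 note: compound exposure lasted 72 h before the ATP readout; 100% = median luminescence of untreated cell-only wells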
#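 Signal: luminescent ATP detection, CellTiter-Glo; assay system: LL 47 human lung fibroblasts; input: 1,150 cells/well; incubation: overnight cell rest, 72 h compound treatment at 37 °C; measure: % viability versus median cells-only luminescence; medium: IMEM growth medium with 15% fetal bovine serum; dosing: compound addition at 0.1% DMSO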
# H69AR inhibit – growth inhibitors of human H69AR lung tumor cells; H69AR lung tumor viability, ATP luminescence, 72 h; stronger effect = lower value; viability, % at 10 µM; actives 6% (n = 85,000); AID 598;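 active = viability at or below 40%; inactive = viability above 40%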;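 note: multidrug resistant small cell line overexpressing MRP-1 efflux transporter; 100% = mean luminescence of untreated control wells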
# MT1-MMP txn act – activates MT1-MMP transcription. activation factor at 10 µM. HT1080 MT1-MMP promoter luciferase reporter, luminescence, overnight; stronger effect = higher value. actives 0.16% (n = 86,000);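 active = activation factor of at least 2 for MT1-MMP transcription at 10 µM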
# * hit, by the source's call; / = no result shown. Rows were chosen to be rich in hits. Some 5.9% of all compounds tested hit in one or more screens of this group.
SMILES,Pyk2 oligo antag,Jurkat viability,HUVEC inhibit,Fibroblast inh,H69AR inhibit,MT1-MMP txn act
O=C(C1=C(O)/C(=C/c2ccc(O)cc2)CCC1)C(F)(F)F,-0.48,/,82.8,98.6,28.6*,1.5
COc1ccc(OC)c(Nc2cc(-c3ccccc3)nc(N)n2)c1,/,97.7*,43.6,63.7,25.1*,0.4
Cc1nn(C(C)C(=O)NNC(=S)Nc2ccc(Cl)cc2)c(C)c1[N+](=O)[O-] (centres undefined),0.15,/,/,/,/,/
CC(C)(/C=N/O)/[N+]([O-])=C/C=[N+](\[O-])C(C)(C)/C=N/O,1.54,-9.0,96.3,92.2,88.7,1.1
O=C(CCS(=O)(=O)Cc1ccccc1)Nc1nc2c(s1)CCCC2,-0.22,9.7,60.4,62.9,22.3*,1
CCOC(=O)C1=C(C)Nc2ccc(C)cc2S1,0.24,/,80.1,97.8,103.7,1.1
Cc1nc(SCCCSc2n[nH]c(C)n2)n[nH]1,-0.34,-3.0,/,/,/,1.1
O=C(Cc1cccs1)NCc1cccs1,1.49,-11.4,90.4,101.9,107.5,1.2
Cc1cc(C(=O)Nc2ccccc2C(F)(F)F)no1,1.41,-3.3,100.7,107.5,94.8,1.1
CCOC(=O)c1c(C)cc(C)n2c1nc1ccccc12,0.13,/,99.9,107.5,83.2,1
CC(=O)CSc1nsc(SCC(C)=O)c1C#N,-0.1,/,88.8,/,30.9*,1.2
CC(=O)c1ccc(OCC(O)CN2CCN(CCO)CC2)cc1 (centres undefined),/,5.1,105.8,118.6,89.6,1
CN(C)c1nc(-c2ccccc2)nc(-c2ccc(Cl)cc2)c1C#N,0.61,/,44.8,82.2,31.9*,/
O=C(O)c1ccc(CN2C(=O)c3ccccc3S2(=O)=O)cc1,0.45,3.0,95.2,100.4,97.1,1.2
CCOC(=O)N1CCN(c2nc3ccccc3nc2C(C#N)S(=O)(=O)c2ccc(C)cc2)CC1 (centres undefined),-0.2,-4.4,56.1,101.5,98.2,1
O=C(c1c(F)cccc1F)N(Cc1ccccn1)C1CC1,0.07,/,98.5,98.9,103.7,1
c1coc(-c2nc(-c3ccco3)c(-c3ccco3)nc2-c2ccco2)c1,0.64,/,68.7,83.8,26.7*,1.1
O=C(C#Cc1ccccc1)c1cccc([N+](=O)[O-])c1,0.39,/,44.8,17.9*,1.4*,1
CCOC(=O)N1CCC(Nc2c(N3CCN(c4cc(Cl)ccc4C)CC3)c(=O)c2=O)CC1,/,16.5,82.4,89.9,64.0,1
Nc1ccc(C(=O)c2ccc3c(c2)OCCO3)cc1N,-0.13,-4.2,97.9,96.5,35.6*,1.5
CCN(CC)S(=O)(=O)c1ccc2oc(C(=O)NC(C)C)c(C)c2c1,1.34,/,97.4,100.3,29.2*,1.1
O=C(Nc1ccc(Br)cc1)c1ccc(N2C(=O)C3CC=C(Cl)CC3C2=O)cc1 (centres undefined),-0.81,/,36.4,91.7,25.4*,1.1
COc1ccc(-c2n[nH]c(C)c2-c2ccc(Cl)cc2)c(O)c1OC,-2.44,-5.6,60.2,89.6,35.1*,1.1
Cc1nc(N2CCCC2)c2nnn(Cc3ccccc3Cl)c2n1,-0.18,8.3,104.7,100.1,89.3,1.2
Cc1cc(NC(=O)c2c([N+](=O)[O-])cnn2C)no1,-0.11,/,/,/,/,/
SMILES,Pyk2 oligo antag,Jurkat viability,HUVEC inhibit,Fibroblast inh,H69AR inhibit,MT1-MMP txn act
O=C(Cc1sc(-c2ccccc2Cl)nc1-c1ccccc1)Nc1ccc(F)cc1,-1.15,/,78.6,44.8*,10.8*,1.1
CCSC1(SCC)N=C(N)C2(C#N)C(c3ccc(F)cc3)C12C#N (centres undefined),0.87,/,9.6*,3.8*,0.8*,0.9
CC(NC(=O)CN1C(=O)NC(Cc2ccccc2)(Cc2ccccc2)C1=O)C12CC3CC(CC(C3)C1)C2 (centres undefined),-1.19,/,74.2,88.8,6.3*,1.2
O=C(O)c1cn(C2CC2)c2cc(N3CCOCC3)c(F)cc2c1=O,/,/,94.4,85.8,73.2,1.1
CCc1ccc(NC(=O)c2cccnc2)cc1,-0.29,6.4,98.3,94.0,80.6,1.5
CC(C)(C)CC(C)(C)Nc1c(-c2ccc(O)cc2)nc2cnccn12,-2.16,/,69.3,99.5,68.2,1.1
COc1ccc(OC)c(NC(=O)C2CCCN(S(=O)(=O)c3cccc4nsnc34)C2)c1 (centres undefined),0.2,1.6,85.9,93.2,39.8*,1.3
CCOC(=O)C1=C(C)NC(C)=C(C(=O)OC)C1c1cccc([N+](=O)[O-])c1 (centres undefined),/,/,78.0,95.4,92.4,1
COc1ccc(/C(N)=N/OC(=O)c2cccc([N+](=O)[O-])c2C)cc1OC,0.81,/,69.8,93.0,36.4*,1.6
CCOC(=O)c1nnc(-c2ccc(C)cc2)nc1Sc1ccccc1Cl,-0.19,/,68.8,83.6,24.9*,1.1
CSCCOC(=O)C1=C(C)Nc2ccc(C)cc2S1,-0.35,/,80.9,90.2,28.1*,1.3
CCOc1ccc2[nH]c(=O)c(CN(Cc3ccccc3OC)C(=O)c3ccccc3)cc2c1,-2.13,/,51.7,50.9,27.0*,1.2
Cn1c(=O)c2c(nc(SCC(=O)N(C3CCCCC3)C3CCCCC3)n2C)n(C)c1=O,/,/,99.8,99.3,95.8,1.2
Cc1c(CN(C)C)c2c(n1Cc1ccccc1)C(=O)c1ccc(Br)cc1-2,-0.56,/,22.4*,45.9*,5.5*,1
Nc1c(C(=O)NCCN2CCOCC2)c2nc3ccccc3nc2n1CCc1ccccc1F,-0.24,-5.8,43.1,92.1,26.3*,1
Cc1nc(N2CCC(C)CC2)c2oc3ccccc3c2n1,-0.29,/,82.0,97.0,33.6*,1
Cc1cc2ncn(S(=O)(=O)c3ccc(S(=O)(=O)N4CCCCCC4)cc3)c2cc1C,-0.82,/,89.4,97.5,35.4*,1.3
Cc1cccc(NC(=O)C2CC(=O)N(c3ccccc3)C2)c1C (centres undefined),-0.18,/,101.4,105.1,97.3,1.1
CCN(CC(=O)NC(C)C)Cc1nc2sc3c(c2c(=O)[nH]1)CCC3,-0.02,/,87.4,92.8,37.0*,1.1
CC1(C)Cc2c(C#N)c(N3CCN(C(=O)c4ccco4)CC3)nc(Cc3ccccc3)c2CO1,-1.8,/,20.8*,79.4,55.1,1.1
O=S1(=O)N=C(SCCO)c2ccccc21,-0.45,4.2,81.1,88.2,80.6,1
CCOC(=O)C(C(=O)Nc1ccc(C)cc1)C1CCCCC1 (centres undefined),-1.48,/,79.7,88.6,22.6*,1.2
COC(=O)[C@@]1(Cc2ccc(OC)cc2)[C@H]2c3cc(C(=O)N(C)C)n(Cc4cc(F)c(F)c(F)c4)c3C[C@H]2CN1C(=O)c1ccccc1,/,/,/,/,/,1.2
Cc1ccc(CN(CC2CCCO2)C(=O)CN2C(=O)C(C(C)C)Oc3ccccc32)o1 (centres undefined),1.15,-2.2,106.2,91.9,38.3*,1.1
CC1=NN(Cc2ccccc2)C(=O)C1C(c1ccccc1)C(C#N)C#N (centres undefined),-3.61*,/,/,/,/,/

# Screens (PubChem)
